Drawing on ChEMBL document CHEMBL4732051, “The discovery of potent small molecule activators of human STING” (Eur J Med Chem, 2021), this text covers Activity for 26 compounds.

Structures are written as SMILES.

In the first assay the target is T1, Stimulator of interferon genes protein (Homo sapiens, UniProt Q86WV6). Kind of assay: Activation of wild-type human STING expressed in HEK293T cells assessed as IRF3 reporter activation at 1 uM measured after 20 hrs by luciferase reporter gene assay. It is filed as cell-based.
T1 sequence (Q86WV6 whole entry): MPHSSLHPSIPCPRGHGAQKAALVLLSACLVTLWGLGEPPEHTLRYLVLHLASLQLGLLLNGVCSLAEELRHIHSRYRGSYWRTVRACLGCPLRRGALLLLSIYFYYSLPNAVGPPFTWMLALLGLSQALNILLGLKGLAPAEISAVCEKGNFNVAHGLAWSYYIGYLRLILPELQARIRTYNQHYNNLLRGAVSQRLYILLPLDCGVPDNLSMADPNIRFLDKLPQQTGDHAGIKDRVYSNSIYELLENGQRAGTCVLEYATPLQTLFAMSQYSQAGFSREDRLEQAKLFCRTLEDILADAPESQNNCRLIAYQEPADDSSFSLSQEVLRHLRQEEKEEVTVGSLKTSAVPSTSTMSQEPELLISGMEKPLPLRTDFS
Settings: not given
In outline: (§1)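 HEK293T-hSTING cells carrying a secreted luciferase reporter under an IRF-inducible promoter, made by blasticidin selection and clonal selection; parental HEK293T-luciferase cells as control. 5 x 10^5 cells per well treated at a single concentration. Supernatant luciferase read after 20 h by Quanti-Luc, as % activation relative to a positive-control agonist.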
On to `COC1(C)C(=O)N(Cc2c(F)cccc2Cl)c2cc(C(=O)NCc3c(F)cc(F)cc3F)ccc21` (racemic), for which the Activity was 20%.

As for `O=C(NCc1c(F)cc(F)cc1F)c1cnc2c(c1)N(Cc1cc(F)cc(F)c1)C(=O)CO2`, the Activity was found to be 3%.

Take `CC1Oc2ncc(C(=O)NCc3c(F)cc(F)cc3F)cc2N(Cc2cc(F)cc(F)c2)C1=O` (racemic): the Activity was found to be 6%.

Regarding `O=C(NCc1c(F)cc(F)cc1F)c1ccc2c(n1)N(Cc1cc(F)cc(F)c1)C(=O)CC2`, the Activity amounted to 5%.

The same assay, now with this note: filed as activator.
For `CC1Cc2ccc(C(=O)NCc3c(F)cc(F)cc3F)cc2N(Cc2c(F)cccc2Cl)C1=O` (racemic), the Activity was found to be 92%.

`CC1(C#N)C(=O)N(Cc2c(F)cccc2Cl)c2cc(C(=O)NCc3c(F)cc(F)cc3F)ccc21` (racemic): the Activity is 102%.

Consider `CC1Oc2ccc(C(=O)NCc3c(F)cc(F)cc3F)cc2N(Cc2cc(F)cc(F)c2)C1=O` (racemic), for which the Activity was 95%.

Take `CC1(C)CC(=O)N(Cc2cc(F)cc(F)c2)c2cc(C(=O)NCc3c(F)cc(F)cc3F)ccc21`: the Activity was 102%.

For the compound `O=C(NCc1c(F)cc(F)cc1F)c1ccc2c(c1)N(Cc1c(F)cccc1Cl)C(=O)CC2`, the Activity stood at 107%.

Take `CC1(C)C(=O)N(Cc2ccccc2F)c2cc(C(=O)NCc3c(F)cc(F)cc3F)ccc21`: the Activity amounted to 116%.

Turning to `CC1Cc2ccc(C(=O)NCc3c(F)cc(F)cc3F)cc2N(Cc2cc(F)cc(F)c2)S1(=O)=O` (racemic), the Activity turned out to be 40%.

Another assay concerns the target T1, Stimulator of interferon genes protein. Kind of assay: Activation of wild-type human STING expressed in HEK293T cells assessed as IRF3 reporter activation at 10 uM measured after 20 hrs by luciferase reporter gene assay.
Settings: not given
It is filed as cell-based. In short, it runs like this: as §1
A general note: Reporter assays use an easily measured gene product as a stand-in for the process of interest.
Regarding `O=C(NCc1ccco1)c1ccc2c(c1)N(Cc1c(F)cccc1Cl)C(=O)C21CC1`, the Activity was determined as 6%.

Turning to `O=C(NCc1c(F)cc(F)cc1F)c1ccc2c(c1)N(C(=O)c1c(F)cccc1Cl)CCO2`, the Activity is 26%.

Regarding `CN1C(=O)C(C)(Cc2ccccc2)c2cc(C(=O)NCc3ccco3)ccc21` (stereo unspecified), the Activity is -1%.

On to `O=C(NCc1ccco1)c1ccc2c(c1)N(Cc1c(F)cccc1Cl)C(=O)CO2`, for which the Activity stood at 30%.

As to `O=C(NCc1ccco1)c1ccc2c(c1)N(Cc1ccccc1)C(=O)CCO2`, the Activity was -1%.

For `O=C(NCc1ccco1)c1ccc2[nH]c(=O)n(Cc3ccccc3)c(=O)c2c1`, the Activity came out at 0%.

As to `O=C(NCc1ccco1)c1ccc2c(c1)N(Cc1ccccc1)C(=O)CS2`, the Activity stood at 27%.

Consider `O=C(NCc1ccco1)c1ccc2ccn(Cc3ccccc3)c2c1`, for which the Activity is -1%.

Consider `O=C(NCc1ccco1)c1ccc2[nH]c(=O)n(Cc3ccccc3Cl)c2c1`, for which the Activity is -1%.

The assay is the same for the next values; noted with them: filed as activator.
Take `O=C(NCc1ccco1)c1ccc2c(c1)N(Cc1c(F)cccc1Cl)C(=O)CC2`: the Activity is 105%.

As for `O=C(NCc1c(F)cc(F)cc1F)c1cnc2c(c1)N(Cc1cc(F)cc(F)c1)C(=O)CC2`, the Activity was determined as 58%.

Consider `CC1(C)C(=O)N(Cc2ccccc2F)c2cc(C(=O)NCc3ccco3)ccc21`, for which the Activity is 73%.

The next assay has the same target. The assay can be described thus: Activation of wild-type human STING expressed in HEK293T cells assessed as IRF3 reporter activation at 100 uM measured after 20 hrs by luciferase reporter gene assay. The assay is classed as cell-based.
Settings: not given
In outline:
as §1
Consider `O=C(NCc1ccco1)c1ccc2c(c1)N(Cc1c(F)cccc1Cl)C(=O)C[S+]2[O-]` (stereo unspecified), for which the Activity is 7%.

The next assay has the same target. The assay can be described thus: Activation of wild-type human STING expressed in HEK293T cells assessed as IRF3 reporter activation at 50 uM measured after 20 hrs by luciferase reporter gene assay. The assay is classed as cell-based.
Settings: not given
In outline:
as §1
For the compound `O=C(NCc1ccco1)c1ccc2c(c1)N(Cc1ccccc1F)C(=O)C2=O`, the Activity came to 0%.

The target is the same in another assay. The assay can be described thus: Activation of wild-type human STING expressed in HEK293T cells assessed as IRF3 reporter activation at 20 uM measured after 20 hrs by luciferase reporter gene assay. It is filed as cell-based. The conditions noted are these: filed as activator. In outline:
as §1
Regarding `CC1(O)C(=O)N(Cc2c(F)cccc2Cl)c2cc(C(=O)NCc3c(F)cc(F)cc3F)ccc21` (racemic), the Activity worked out at 67%.
